Measured values taken from ChEMBL document CHEMBL1134666, “Design, synthesis, and biological evaluation of novel nucleoside and nucleotide analogues as agents against DNA viruses and/or retroviruses” (J Med Chem, 2001).

Columns and labels:
[1] = substrate: COC1=C(OC)/C(=C/COP(=O)(O)COCCn2cnc3c(N)ncnc32)OC1=O; test: (§1) Michaelis rate constant is determined by the Lineweaver and Burk method against adenosine deaminase
How it was run: (§2)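 Reaction velocity measured as µmol/min per mg enzyme across substrate concentrations.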

[2] = substrate: COC1=C(OC)/C(=C/COP(=O)(O)OC[C@H]2O[C@@H](n3cnc4c(N)ncnc43)[C@H](O)[C@@H]2OP(=O)(O)COCCn2cnc3ncnc(N)c32)OC1=O; test: as §1; how it was run: as §2
[3] = substrate: Nc1ncnc2c1ncn2[C@@H]1O[C@H](COP(=O)(O)O)[C@@H](OP(=O)(O)COCCn2cnc3ncnc(N)c32)[C@H]1O; test: as §1; how it was run: as §2
[4] = substrate: Nc1ncnc2ncn(CCOCP(=O)(O)O)c12; test: as §1; how it was run: as §2
[5] = substrate: Nc1ncnc2ncn(COCCO)c12; test: as §1; how it was run: as §2
[6] = substrate: Nc1nc(O)c2c(ncn2COCCO)n1; settings: herpes simplex virus
[7] = substrate: Nc1ncnc2c1ncn2COCCO; settings: herpes simplex virus
[8] = substrate: Nc1ncnc2c1ncn2[C@@H]1O[C@H](CO)[C@@H](O)[C@@H]1O; settings: herpes simplex virus
[9] = substrate: Nc1ncnc2ncn(COCCO)c12; settings: herpes simplex virus
[10] = substrate: Nc1nc(O)c2c(ncn2COCCO)n1; settings: Chlorocebus sabaeus; Vero
[11] = substrate: Nc1nc2c(ncn2COCCO)c(=O)[nH]1; settings: Chlorocebus sabaeus; Vero
[12] = substrate: Nc1ncnc2c1ncn2[C@@H]1O[C@H](COP(=O)(O)O)[C@@H](OP(=O)(O)COCCn2cnc3ncnc(N)c32)[C@H]1O; test: (§3) Michaelis rate constant is determined by the Lineweaver and Burk method against PRPP synthetase
How it was run: (§4)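 PRPP synthetase reaction in 10.0 mM potassium phosphate buffer (pH 8.0) with 5.0 mM MgCl₂, 2.5 mM PRPP, 0.04 unit enzyme and AMP or test nucleotide. Reactions ran linearly and were stopped with MeOH after 4 h. Diphosphate or ATP formation was analysed by anion-exchange HPLC. Inhibition was measured at different AMP concentrations plus inhibitor, with 0.002 unit enzyme, 37 °C, 15 min, ATP formation followed by HPLC.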

[13] = substrate: Nc1ncnc2ncn(CCOCP(=O)(O)O)c12; test: as §3; how it was run: as §4

B1: Adenosine deaminase (Bos taurus), P56658 (protein)
chain: MAQTPAFNKPKVELHVHLDGAIKPETILYYGRKRGIALPADTPEELQNIIGMDKPLSLPEFLAKFDYYMPAIAGCREAVKRIAYEFVEMKAKDGVVYVEVRYSPHLLANSKVEPIPWNQAEGDLTPDEVVSLVNQGLQEGERDFGVKVRSILCCMRHQPSWSSEVVELCKKYREQTVVAIDLAGDETIEGSSLFPGHVKAYAEAVKSGVHRTVHAGEVGSANVVKEAVDTLKTERLGHGYHTLEDATLYNRLRQENMHFEVCPWSSYLTGAWKPDTEHPVVRFKNDQVNYSLNTDDPLIFKSTLDTDYQMTKNEMGFTEEEFKRLNINAAKSSFLPEDEKKELLDLLYKAYGMPSPASAEQCL
[1]
  Km: > 800 µM
[2]
  Km: 640 µM
[3]
  Km: 160 µM
[4]
  Km: > 800 µM
[5]
  Km: 200 µM

B2: Thymidine kinase, cytosolic (Homo sapiens), P04183 (protein)
chain: MSCINLPTVLPGSPSKTRGQIQVILGPMFSGKSTELMRRVRRFQIAQYKCLVIKYAKDTRYSSSFCTHDRNTMEALPACLLRDVAQEALGVAVIGIDEGQFFPDIVEFCEAMANAGKTVIVAALDGTFQRKPFGAILNLVPLAESVVKLTAVCMECFREAAYTKRLGTEKEVEVIGGADKYHSVCRLCYFKKASGQPAGPDNKENCPVPGKPGEAVAARKLFAPQQILQCSPAN
[6]
  Km: 12.8 µM
[7]
  Km: 2 µM
[8]
  Km: 1.5 µM
[9]
  Km: 30 µM
[10]
  Km: 18.3 µM
[11]
  Km: 2.2 µM

B3: Phosphoribosyl pyrophosphate synthase-associated protein 2 (Homo sapiens), O60256 (protein)
chain: MFCVTPPELETKMNITKGGLVLFSANSNSSCMELSKKIAERLGVEMGKVQVYQEPNRETRVQIQESVRGKDVFIIQTVSKDVNTTIMELLIMVYACKTSCAKSIIGVIPYFPYSKQCKMRKRGSIVSKLLASMMCKAGLTHLITMDLHQKEIQGFFNIPVDNLRASPFLLQYIQEEIPDYRNAVIVAKSPASAKRAQSFAERLRLGIAVIHGEAQDAESDLVDGRHSPPMVRSVAAIHPSLEIPMLIPKEKPPITVVGDVGGRIAIIVDDIIDDVDSFLAAAETLKERGAYKIFVMATHGLLSSDAPRRIEESAIDEVVVTNTIPHEVQKLQCPKIKTVDISMILSEAIRRIHNGESMSYLFRNIGLDD
[12]
  Km: 570 µM
[13]
  Km: 4800 µM
